Data reported in PubChem BioAssay AID651936 (NMMLSC, 2012).

Tested on: AM2.2-beta2AR cells, FAP fluorogen binding after washes, flow cytometry
Experiment: washout recovery of fluorogen binding to FAP – AM2.2-beta2AR cells, powder sets 3 and 4, mechanism study for beta2AR internalization ligand project (AID 651936)
Method in brief: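 Assay system: AM2.2-beta2AR cells; Incubation: 90 min compound exposure at 37 °C; Detection: flow cytometry of TO1-2p-labelled cell aliquots; Read-out: TO1-2p binding versus number of washes; Benchmarks: DMSO negative control.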

CC(C)n1nnc2cc(S(=O)(=O)N(C)CC(=O)N3CCN(c4ccccn4)CC3)ccc21
normalized fluorogen binding (at 60 µM (top of the series)): 0.257

CN(CC(=O)N1CCN(c2ccccn2)CC1)S(=O)(=O)c1ccccc1
normalized fluorogen binding (at 0.85 µM (top of the series)): 0.218

CN(CC(=O)N1CCN(c2ccccn2)CC1)S(=O)(=O)c1ccc(Cl)cc1
normalized fluorogen binding (at 0.2 µM (top of the series)): 0.143

CCOC(=O)N1CCN(C(=O)CN(C)S(=O)(=O)c2ccc(Cl)cc2)CC1
normalized fluorogen binding (at 10 µM (top of the series)): 0.122

CCCCC(=O)Nc1ccc(S(=O)(=O)N2CCCCC2c2cccnc2)cc1 (configuration not stated)
normalized fluorogen binding (at 0.3 µM (top of the series)): 0.181

Cc1ccc(S(=O)(=O)N(C)CC(=O)N2CCN(c3ccccn3)CC2)cc1
normalized fluorogen binding (at 0.8 µM (top of the series)): 0.124

CN(CC(=O)N1CCN(c2cccc(C(F)(F)F)c2)CC1)S(=O)(=O)c1ccc(F)cc1
normalized fluorogen binding (at 60 µM (top of the series)): 0.233

O=C(Nc1ccc(S(=O)(=O)N2CCCCC2c2cccnc2)cc1)c1c(F)cccc1F (configuration not stated)
normalized fluorogen binding (at 2 µM (top of the series)): 0.232

CC(=O)Nc1ccc(S(=O)(=O)N2CCCCC2c2cccnc2)cc1 (configuration not stated)
normalized fluorogen binding (at 1.4 µM (top of the series)): 0.147 | normalized fluorogen binding (at 60 µM (top of the series)): 0.642

CN(CC(=O)N1CCN(c2ccccn2)CC1)S(=O)(=O)c1ccc(Br)cc1
normalized fluorogen binding (at 0.2 µM (top of the series)): 0.145

Cc1ccc(S(=O)(=O)N2CCCCC2C(=O)N2CCN(c3ccc(C(F)(F)F)cn3)CC2)cc1 (configuration not stated)
normalized fluorogen binding (at 100 µM (top of the series)): 0.154
